Our source for the Ki values is BindingDB's records for doi:10.1021/jm950541c (Georgia Institute of Technology, 1996).

Structures are written as SMILES.

The assay addresses T1, Calpain-2 catalytic subunit (Homo sapiens, UniProt P17655).
T1 sequence (P17655 whole entry): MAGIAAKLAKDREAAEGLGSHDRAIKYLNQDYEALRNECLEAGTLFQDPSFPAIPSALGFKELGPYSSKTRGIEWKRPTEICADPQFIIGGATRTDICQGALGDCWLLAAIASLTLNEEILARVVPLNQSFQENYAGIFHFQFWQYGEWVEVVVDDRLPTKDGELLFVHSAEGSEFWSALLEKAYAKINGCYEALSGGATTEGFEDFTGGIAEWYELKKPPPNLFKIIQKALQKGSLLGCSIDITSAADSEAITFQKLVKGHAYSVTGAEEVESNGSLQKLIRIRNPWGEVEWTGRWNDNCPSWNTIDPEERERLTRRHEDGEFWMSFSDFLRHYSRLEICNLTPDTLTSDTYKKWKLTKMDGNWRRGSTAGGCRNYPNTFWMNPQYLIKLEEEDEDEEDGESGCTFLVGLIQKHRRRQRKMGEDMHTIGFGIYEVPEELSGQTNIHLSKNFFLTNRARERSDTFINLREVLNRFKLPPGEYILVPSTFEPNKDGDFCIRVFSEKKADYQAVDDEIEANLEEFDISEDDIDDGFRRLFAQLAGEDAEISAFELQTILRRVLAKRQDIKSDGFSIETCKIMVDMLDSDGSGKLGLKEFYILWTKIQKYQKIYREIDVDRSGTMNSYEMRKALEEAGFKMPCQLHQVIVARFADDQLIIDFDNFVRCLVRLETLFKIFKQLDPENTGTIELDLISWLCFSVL
In words: Compound was evaluated for the inhibition of Cysteine protease Calpain 2. The method, boiled down:
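Calpain assay in 25 mM Tris, pH 8.0, with 10 mM CaCl₂ and 5% DMSO. Suc-Leu-AMC hydrolysis was read as initial velocity (t = 30-60 s) after a 30 s delay, at room temperature. Five or more inhibitor concentrations (not above 2 × K_obs) were used at two fixed substrate levels. Ki came from Dixon plots (1/v vs I) averaged over triplicates.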
The molecule `CCC(NC(=O)C(CC(C)C)NC(=O)OCc1ccccc1)C(=O)C(=O)NCCc1cccn1C` (centres undefined) [(3-Methyl-1-{1-[2-(1-methyl-1H-pyrrol-2-yl)-ethylaminooxalyl]-propylcarbamoyl}-butyl)-carbamic acid benzyl ester] registered a Ki of 76 nM.

Molecule `CCCC(NC(=O)C(CC(C)C)NC(=O)OCc1ccccc1)C(=O)C(=O)NCC(O)c1ccccc1` (centres undefined) [{1-[1-(2-Hydroxy-2-phenyl-ethylaminooxalyl)-butylcarbamoyl]-3-methyl-butyl}-carbamic acid benzyl ester] gave a Ki of 11000 nM.

Molecule `CCOC(CNC(=O)C(=O)C(CC)NC(=O)C(CC(C)C)NC(=O)OCc1ccccc1)OCC` (centres undefined) [{1-[1-(2,2-Diethoxy-ethylaminooxalyl)-propylcarbamoyl]-3-methyl-butyl}-carbamic acid benzyl ester] showed a Ki of 160 nM.

As to `CCNC(=O)C(=O)C(CC)NC(=O)C(CC(C)C)NC(=O)c1ccco1` (centres undefined) [Furan-2-carboxylic acid [1-(1-ethylaminooxalyl-propylcarbamoyl)-3-methyl-butyl]-amide], the Ki worked out at 580 nM.

The molecule `CC(C)CC(NC(=O)OCc1ccccc1)C(=O)NC(Cc1ccccc1)C(=O)C(=O)NCC(O)c1cccc(Oc2ccc(Cl)c(Cl)c2)c1` (centres undefined) [[1-(1-Benzyl-2-{2-[3-(3,4-dichloro-phenoxy)-phenyl]-2-hydroxy-ethylcarbamoyl}-2-oxo-ethylcarbamoyl)-3-methyl-butyl]-carbamic acid benzyl ester] yielded a Ki of 120 nM.

Turning to `CCC(NC(=O)C(CC(C)C)NC(=O)OCc1ccccc1)C(=O)C(=O)NCc1cc(OC)cc(OC)c1` (centres undefined) [{1-[1-(3,5-Dimethoxy-benzylaminooxalyl)-propylcarbamoyl]-3-methyl-butyl}-carbamic acid benzyl ester], the affinity, expressed as Ki, was 22 nM. Compared with the last molecule, the Ki is about 5.5-fold lower.

The molecule `CCC(NC(=O)C(CC(C)C)NC(=O)OCc1ccccc1)C(=O)C(=O)NCC1(C)CC(O)CC(C)(C)C1` (centres undefined) [{1-[1-(5-Hydroxy-1,3,3-trimethyl-cyclohexylmethyl)-aminooxalyl]-propylcarbamoyl}-3-methyl-butyl)-carbamic acid benzyl ester] yielded a Ki of 69 nM.

Take `CCC(NC(=O)C(CC(C)C)NC(=O)OCc1ccccc1)C(=O)C(=O)NCc1nc2c(c(=O)n(C)c(=O)n2C)n1C` (centres undefined) [{3-Methyl-1-[1-(1,3,7-trimethyl-2,6-dioxo-2,3,6,7-tetrahydro-1H-purin-8-ylmethyl)-aminooxalyl]-propylcarbamoyl}-butyl)-carbamic acid benzyl ester]: the Ki was 4600 nM.

Molecule `CCC(NC(=O)C(CC(C)C)NC(=O)OCc1ccccc1)C(=O)C(=O)NCC(O)c1ccc(Oc2ccccc2)cc1` (centres undefined) [(1-{1-[2-Hydroxy-2-(4-phenoxy-phenyl)-ethylaminooxalyl]-propylcarbamoyl}-3-methyl-butyl)-carbamic acid benzyl ester] gave a Ki of 290 nM.

As to `CC(C)CC(NC(=O)OCc1ccccc1)C(=O)NC(Cc1ccccc1)C(=O)C(=O)NCC(O)c1cccc(C(F)(F)F)c1` (centres undefined) [(1-{1-Benzyl-2-[2-hydroxy-2-(3-trifluoromethyl-phenyl)-ethylcarbamoyl]-2-oxo-ethylcarbamoyl}-3-methyl-butyl)-carbamic acid benzyl ester], the affinity, expressed as Ki, was 290 nM.

`CCC(NC(=O)C(CC(C)C)NC(=O)OCc1ccccc1)C(=O)C(=O)NCC(O)c1ccc2ccccc2c1` (centres undefined) [{1-[1-(2-Hydroxy-2-naphthalen-2-yl-ethylaminooxalyl)-propylcarbamoyl]-3-methyl-butyl}-carbamic acid benzyl ester] yielded a Ki of 110 nM.

`CC(C)CC(NC(=O)C(c1ccccc1)c1ccccc1)C(=O)NC(Cc1ccccc1)C(=O)C(=O)NCc1ccccn1` (centres undefined) [2-Diphenylacetylamino-4-methyl-pentanoic acid {1-benzyl-2-oxo-2-[(pyridin-2-ylmethyl)-carbamoyl]-ethyl}-amide] showed a Ki of 360 nM.

The molecule `CC(C)CC(NC(=O)OCc1ccccc1)C(=O)NC(Cc1ccccc1)C(=O)C(=O)NCC(O)c1ccc(OCc2ccccc2)c(OCc2ccccc2)c1` (centres undefined) [(1-{1-Benzyl-2-[2-(3,4-bis-benzyloxy-phenyl)-2-hydroxy-ethylcarbamoyl]-2-oxo-ethylcarbamoyl}-3-methyl-butyl)-carbamic acid benzyl ester] yielded a Ki of 670 nM.

On to `CCC(NC(=O)C(CC(C)C)NC(=O)OCc1ccccc1)C(=O)C(=O)NCC(O)c1cccc(Oc2ccc(Cl)c(Cl)c2)c1` (centres undefined) [[1-(1-{2-[3-(3,4-Dichloro-phenoxy)-phenyl]-2-hydroxy-ethylaminooxalyl}-propylcarbamoyl)-3-methyl-butyl]-carbamic acid benzyl ester], for which the affinity, expressed as Ki, was 120 nM.

For the molecule `CCC(NC(=O)C(CC(C)C)NC(=O)OCc1ccccc1)C(=O)C(=O)NC` (centres undefined) [[3-Methyl-1-(1-methylaminooxalyl-propylcarbamoyl)-butyl]-carbamic acid benzyl ester], the inhibition constant Ki stood at 83 nM.

In turn, `CCC(NC(=O)C(CC(C)C)NC(=O)OCc1ccccc1)C(=O)C(=O)NCc1ccco1` (centres undefined) [{1-[1-(Furan-2-ylmethyl)-aminooxalyl]-propylcarbamoyl}-3-methyl-butyl)-carbamic acid benzyl ester] returned a Ki of 33 nM. This Ki lies about 2.5-fold lower than the previous one.

Consider `CC(C)CC(NC(=O)C(c1ccccc1)c1ccccc1)C(=O)NC(Cc1ccccc1)C(=O)C(=O)NCCCN1CCOCC1` (centres undefined) [2-Diphenylacetylamino-4-methyl-pentanoic acid [1-benzyl-2-(3-morpholin-4-yl-propylcarbamoyl)-2-oxo-ethyl]-amide], for which the Ki was 74 nM. Compared with the last molecule, the Ki is about 2.2-fold higher.

On to `CCC(NC(=O)C(CC(C)C)NC(=O)OCc1ccccc1)C(=O)C(=O)NCCO` (centres undefined) [{1-[1-(2-Hydroxy-ethylaminooxalyl)-propylcarbamoyl]-3-methyl-butyl}-carbamic acid benzyl ester], for which the affinity corresponds to a Ki of 78 nM.

The molecule `CC(C)CC(NC(=O)OCc1ccccc1)C(=O)NC(Cc1ccccc1)C(=O)C(=O)NCC(O)c1c(F)c(F)c(F)c(F)c1F` (centres undefined) [{1-[1-Benzyl-2-(2-hydroxy-2-pentafluorophenyl-ethylcarbamoyl)-2-oxo-ethylcarbamoyl]-3-methyl-butyl}-carbamic acid benzyl ester] returned a Ki of 350 nM. This Ki is about 4.5-fold higher than that of the molecule before.

`CCNC(=O)C(=O)C(CC)NC(=O)C(CC(C)C)NC(=O)c1cnccn1` (centres undefined) [Pyrazine-2-carboxylic acid [1-(1-ethylaminooxalyl-propylcarbamoyl)-3-methyl-butyl]-amide] displayed a Ki of 480 nM.

Regarding `CCC(NC(=O)C(CC(C)C)NC(=O)OCc1ccccc1)C(=O)C(=O)NCC(O)c1ccc(OCc2ccccc2)cc1` (centres undefined) [(1-{1-[2-(4-Benzyloxy-phenyl)-2-hydroxy-ethylaminooxalyl]-propylcarbamoyl}-3-methyl-butyl)-carbamic acid benzyl ester], the affinity, expressed as Ki, was 120 nM.

The molecule `CC(C)CC(NC(=O)OCc1ccccc1)C(=O)NC(Cc1ccccc1)C(=O)C(=O)NCC(O)c1ccc(OCc2ccccc2)cc1` (centres undefined) [(1-{1-Benzyl-2-[2-(4-benzyloxy-phenyl)-2-hydroxy-ethylcarbamoyl]-2-oxo-ethylcarbamoyl}-3-methyl-butyl)-carbamic acid benzyl ester] gave a Ki of 240 nM. This Ki lies about 2-fold higher than the previous one.

`CCCC(NC(=O)C(CC(C)C)NC(=O)OCc1ccccc1)C(=O)C(=O)NCCCN1CCOCC1` (centres undefined) [{3-Methyl-1-[1-(3-morpholin-4-yl-propylaminooxalyl)-butylcarbamoyl]-butyl}-carbamic acid benzyl ester] returned a Ki of 100 nM.

In turn, `CCC(NC(=O)C(CC(C)C)NC(=O)OCc1ccccc1)C(=O)C(=O)NCC(O)c1cccc(Oc2ccccc2)c1` (centres undefined) [(1-{1-[2-Hydroxy-2-(3-phenoxy-phenyl)-ethylaminooxalyl]-propylcarbamoyl}-3-methyl-butyl)-carbamic acid benzyl ester] gave a Ki of 590 nM.

In turn, `CCNC(=O)C(=O)C(CC)NC(=O)C(CC(C)C)NC(=O)N1CCOCC1` (centres undefined) [Morpholine-4-carboxylic acid [1-(1-ethylaminooxalyl-propylcarbamoyl)-3-methyl-butyl]-amide] came in with a Ki of 9900 nM.

For the molecule `CCC(NC(=O)C(CC(C)C)NC(=O)OCc1ccccc1)C(=O)C(=O)NCCc1ccccn1` (centres undefined) [{3-Methyl-1-[1-(2-pyridin-2-yl-ethylaminooxalyl)-propylcarbamoyl]-butyl}-carbamic acid benzyl ester], the affinity, expressed as Ki, was 470 nM.

As to `CCC(NC(=O)C(CC(C)C)NC(=O)OCc1ccccc1)C(=O)C(=O)NCc1ccccn1` (centres undefined) [{3-Methyl-1-[1-(pyridin-2-ylmethyl)-aminooxalyl]-propylcarbamoyl}-butyl)-carbamic acid benzyl ester], the Ki amounted to 17 nM.

In the case of `CCC(NC(=O)C(CC(C)C)NC(=O)OCc1ccccc1)C(=O)C(=O)NCc1ccccc1` (centres undefined) [[1-(1-Benzylaminooxalyl-propylcarbamoyl)-3-methyl-butyl]-carbamic acid benzyl ester], the Ki was 350 nM.

With `CC(C)CC(NC(=O)OCc1ccccc1)C(=O)NC(Cc1ccccc1)C(=O)C(=O)NCc1ccccn1` (centres undefined) [(1-{1-Benzyl-2-oxo-2-[(pyridin-2-ylmethyl)-carbamoyl]-ethylcarbamoyl}-3-methyl-butyl)-carbamic acid benzyl ester], affinity was put at a Ki of 270 nM.
